# Columns and labels:
# [1] = test system: Aspergillus versicolor; experiment: Antifungal activity against Aspergillus versicolor ATCC 11730 after 72 hrs by serial sub-cultivation method; assay type: functional; settings: ATCC 11730, 72 h
# Method in brief: (§1)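 MFC was found by serial sub-cultivation of 2 µl into plates holding 100 µl broth per well, then incubation 72 h at 28 °C. MFC is the lowest concentration with no visible growth, taken as 99.5% killing of the original inoculum. Spore inocula came from malt agar cultures washed with 0.85% saline and 0.1% Tween 80.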
# [2] = test system: Pseudomonas aeruginosa; experiment: Antibacterial activity against Pseudomonas aeruginosa ATCC 27853 after 72 hrs by serial sub-cultivation method; assay type: functional; settings: ATCC 27853, 72 h
# Method in brief: (§2)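 MBC was found by serial sub-cultivation of 2 µl from the MIC wells into plates holding 100 µl broth per well, then incubation for 72 h. MBC is the lowest concentration with no visible growth, i.e. 99.5% killing of the original inoculum. Bacterial inoculum was 1.0 × 10^4 cfu per well in LB broth. Duplicate, repeated three times.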
# [3] = test system: Trichoderma viride; experiment: Antifungal activity against Trichoderma viride IAM 5061 after 72 hrs by serial dilution method; assay type: functional; settings: IAM 5061, 72 h
# Method in brief: (§3)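 Fungi were kept on malt agar at 4 °C and sub-cultured monthly. Spores were washed off the agar with sterile 0.85% saline containing 0.1% Tween 80 (v/v). Modified microdilution in 96-well plates. MIC is the lowest concentration with no visible growth under the binocular microscope. Inoculum checked on malt agar for contamination and validity.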
# [4] = test system: Bacillus cereus; experiment: Antibacterial activity against Bacillus cereus clinical isolate after 24 hrs; assay type: functional
# Method in brief: (§4)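 Broth microdilution MIC in 96-well plates. Compounds in LB broth with bacterial inoculum of 1.0 × 10^4 cfu per well, from suspensions adjusted with sterile saline to 1.0 × 10⁵ CFU/ml. Incubated 24 h at […] as printed. MIC taken as the lowest concentration with no visible growth under the binocular microscope. OD at 655 nm also read against blank. Streptomycin and ampicillin as positive controls. Duplicate, repeated three times.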
# [5] = test system: Talaromyces funiculosus; experiment: Antifungal activity against Penicillium funiculosum ATCC 36839 after 72 hrs by serial dilution method; assay type: functional; settings: ATCC 36839, 72 h; method in brief: as §3
# [6] = test system: Listeria monocytogenes; experiment: Antibacterial activity against Listeria monocytogenes NCTC 7973 after 72 hrs by serial sub-cultivation method; assay type: functional; settings: NCTC 7973, 72 h; method in brief: as §2
# [7] = test system: Staphylococcus aureus; experiment: Antibacterial activity against Staphylococcus aureus ATCC 6538 after 24 hrs; assay type: functional; settings: ATCC 6538, 24 h; method in brief: as §4
# [8] = test system: Escherichia coli; experiment: Antibacterial activity against Escherichia coli ATCC 35210 after 24 hrs; assay type: functional; settings: ATCC 35210, 24 h; method in brief: as §4
# [9] = test system: Proteus mirabilis; experiment: Antibacterial activity against Proteus mirabilis after 24 hrs; assay type: functional; method in brief: as §4
# [10] = test system: Proteus mirabilis; experiment: Antibacterial activity against Proteus mirabilis after 72 hrs by serial sub-cultivation method; assay type: functional; method in brief: as §2
# [11] = test system: Fulvia fulva; experiment: Antifungal activity against Fulvia fulva TK 5318 after 72 hrs by serial sub-cultivation method; assay type: functional; settings: TK 5318, 72 h; method in brief: as §1
# [12] = test system: Penicillium ochrochloron; experiment: Antifungal activity against Penicillium ochrochloron ATCC 9112 after 72 hrs by serial dilution method; assay type: functional; settings: ATCC 9112, 72 h; method in brief: as §3
# [13] = test system: Aspergillus fumigatus; experiment: Antifungal activity against Aspergillus fumigatus plant isolate after 72 hrs by serial sub-cultivation method
# [14] = test system: Salmonella typhimurium; experiment: Antibacterial activity against Salmonella Typhimurium ATCC 13311 after 24 hrs; assay type: functional, Salmonella enterica subsp. enterica serovar Typhimurium; settings: Salmonella enterica, ATCC 13311, 24 h; method in brief: as §4
# [15] = test system: Salmonella typhimurium; experiment: Antibacterial activity against Salmonella Typhimurium ATCC 13311 after 72 hrs by serial sub-cultivation method; assay type: functional, Salmonella enterica subsp. enterica serovar Typhimurium; settings: Salmonella enterica, ATCC 13311, 72 h; method in brief: as §2
# [16] = test system: Aspergillus flavus; experiment: Antifungal activity against Aspergillus flavus ATCC 9643 after 72 hrs by serial dilution method; assay type: functional; settings: ATCC 9643, 72 h; method in brief: as §3
# [17] = test system: Aspergillus niger; experiment: Antifungal activity against Aspergillus niger ATCC 6275 after 72 hrs by serial sub-cultivation method; assay type: functional; settings: ATCC 6275, 72 h; method in brief: as §1
# [18] = test system: Aspergillus flavus; experiment: Antifungal activity against Aspergillus flavus ATCC 9643 after 72 hrs by serial sub-cultivation method; assay type: functional; settings: ATCC 9643, 72 h; method in brief: as §1
# [19] = test system: Fulvia fulva; experiment: Antifungal activity against Fulvia fulva TK 5318 after 72 hrs by serial dilution method; assay type: functional; settings: TK 5318, 72 h; method in brief: as §3
# [20] = test system: Escherichia coli; experiment: Antibacterial activity against Escherichia coli ATCC 35210 after 72 hrs by serial sub-cultivation method; assay type: functional; settings: ATCC 35210, 72 h; method in brief: as §2
# [21] = test system: Pseudomonas aeruginosa; experiment: Antibacterial activity against Pseudomonas aeruginosa ATCC 27853 after 24 hrs; assay type: functional; settings: ATCC 27853, 24 h; method in brief: as §4
# [22] = test system: Micrococcus flavus; experiment: Antibacterial activity against Micrococcus flavus ATCC 10240 after 72 hrs by serial sub-cultivation method; assay type: functional; settings: ATCC 10240, 72 h; method in brief: as §2
# [23] = test system: Staphylococcus aureus; experiment: Antibacterial activity against Staphylococcus aureus ATCC 6538 after 72 hrs by serial sub-cultivation method; assay type: functional; settings: ATCC 6538, 72 h; method in brief: as §2
# [24] = test system: Aspergillus niger; experiment: Antifungal activity against Aspergillus niger ATCC 6275 after 72 hrs by serial dilution method; assay type: functional; settings: ATCC 6275, 72 h; method in brief: as §3
# [25] = test system: Bacillus cereus; experiment: Antibacterial activity against Bacillus cereus clinical isolate after 72 hrs by serial sub-cultivation method; assay type: functional; method in brief: as §2
# [26] = test system: Micrococcus flavus; experiment: Antibacterial activity against Micrococcus flavus ATCC 10240 after 24 hrs; assay type: functional; settings: ATCC 10240, 24 h; method in brief: as §4
# [27] = test system: Aspergillus fumigatus; experiment: Antifungal activity against Aspergillus fumigatus plant isolate after 72 hrs by serial dilution method
# [28] = test system: Listeria monocytogenes; experiment: Antibacterial activity against Listeria monocytogenes NCTC 7973 after 24 hrs; assay type: functional; settings: NCTC 7973, 24 h; method in brief: as §4
# [29] = test system: Aspergillus versicolor; experiment: Antifungal activity against Aspergillus versicolor ATCC 11730 after 72 hrs by serial dilution method; assay type: functional; settings: ATCC 11730, 72 h; method in brief: as §3
# [30] = test system: Talaromyces funiculosus; experiment: Antifungal activity against Penicillium funiculosum ATCC 36839 after 72 hrs by serial sub-cultivation method; assay type: functional; settings: ATCC 36839, 72 h; method in brief: as §1
# [31] = test system: Trichoderma viride; experiment: Antifungal activity against Trichoderma viride IAM 5061 after 72 hrs by serial sub-cultivation method; assay type: functional; settings: IAM 5061, 72 h; method in brief: as §1
# [32] = test system: Penicillium ochrochloron; experiment: Antifungal activity against Penicillium ochrochloron ATCC 9112 after 72 hrs by serial sub-cultivation method; assay type: functional; settings: ATCC 9112, 72 h; method in brief: as §1
Compound,MFC [1],MBC [2],MIC [3],MIC [4],MIC [5],MBC [6],MIC [7],MIC [8],MIC [9],MBC [10],MFC [11],MIC [12],MFC [13],MIC [14],MBC [15],MIC [16],MFC [17],MFC [18],MIC [19],MBC [20],also measured
O=C1N/C(=N/c2nc(C34CC5CC(CC(C5)C3)C4)cs2)S/C1=C\c1ccccc1Cl,21.9 µM,43.8 µM,11 µM,21.9 µM,21.9 µM,43.8 µM,21.9 µM,21.9 µM,43.8 µM,63.7 µM,16.4 µM,11 µM,21.9 µM,21.9 µM,43.8 µM,11 µM,21.9 µM,21.9 µM,11 µM,43.8 µM,MIC [21]: 21.9 µM; MBC [22]: 23.8 µM; MBC [23]: 43.8 µM; MIC [24]: 11 µM; MBC [25]: 43.8 µM; MIC [26]: 16.4 µM; MIC [27]: 16.4 µM; MIC [28]: 21.9 µM; MIC [29]: 16.4 µM; MFC [30]: 32.3 µM; MFC [31]: 21.9 µM; MFC [32]: 21.9 µM
COc1cc(/C=C2\S/C(=N\c3nc(C45CC6CC(CC(C6)C4)C5)cs3)NC2=O)cc(OC)c1O,20.9 µM,41.8 µM,10.5 µM,20.9 µM,10.5 µM,41.8 µM,10.5 µM,20.9 µM,41.8 µM,62.7 µM,20.9 µM,5.2 µM,20.9 µM,10.5 µM,15.7 µM,10.5 µM,20.9 µM,20.9 µM,5.2 µM,41.8 µM,MIC [21]: 15.7 µM; MBC [22]: 20.9 µM; MBC [23]: 15.7 µM; MIC [24]: 10.5 µM; MBC [25]: 20.9 µM; MIC [26]: 10.5 µM; MIC [27]: 15.7 µM; MIC [28]: 20.9 µM; MIC [29]: 15.7 µM; MFC [30]: 20.9 µM; MFC [31]: 20.9 µM; MFC [32]: 10.5 µM
O=C1N/C(=N/c2nc(C34CC5CC(CC(C5)C3)C4)cs2)S/C1=C\c1cccc(Cl)c1,21.9 µM,43.8 µM,11 µM,16.4 µM,21.9 µM,43.8 µM,16.4 µM,21.9 µM,43.8 µM,65.7 µM,21.9 µM,5.5 µM,21.9 µM,21.9 µM,43.8 µM,16.4 µM,21.9 µM,21.9 µM,16.4 µM,43.8 µM,MIC [21]: 21.9 µM; MBC [22]: 21.9 µM; MBC [23]: 43.8 µM; MIC [24]: 11 µM; MBC [25]: 21.9 µM; MIC [26]: 11 µM; MIC [27]: 11 µM; MIC [28]: 21.9 µM; MIC [29]: 11 µM; MFC [30]: 21.9 µM; MFC [31]: 21.9 µM; MFC [32]: 11 µM

# Reference: ChEMBL document CHEMBL1157665, “Novel 4-thiazolidinone derivatives as potential antifungal and antibacterial drugs” (2010)
